Among the data in ChEMBL document CHEMBL1127460, “Cancer chemopreventive 3-substituted-4-oxoretinoic acids” (J Med Chem, 1994) are Average and Control values, retold here.

Assay [1] addresses T1, Ornithine decarboxylase (Mus musculus) (UniProt P00860).
T1 sequence (whole entry): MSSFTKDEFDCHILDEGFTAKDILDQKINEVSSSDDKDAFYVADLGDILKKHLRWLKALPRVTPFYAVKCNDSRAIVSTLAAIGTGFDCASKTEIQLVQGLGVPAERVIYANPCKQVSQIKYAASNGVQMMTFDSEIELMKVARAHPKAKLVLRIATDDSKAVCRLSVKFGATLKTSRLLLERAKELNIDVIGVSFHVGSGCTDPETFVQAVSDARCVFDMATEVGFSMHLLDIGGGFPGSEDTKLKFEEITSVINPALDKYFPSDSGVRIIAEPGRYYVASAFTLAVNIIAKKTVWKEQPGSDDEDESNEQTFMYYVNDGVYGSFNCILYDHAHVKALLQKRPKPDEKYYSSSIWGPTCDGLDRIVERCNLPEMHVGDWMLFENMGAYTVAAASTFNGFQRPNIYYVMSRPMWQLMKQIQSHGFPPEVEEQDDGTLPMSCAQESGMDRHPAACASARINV
In words: In vivo inhibition of ornithine de-carboxylase (ODC) activity induced by 12-0-tetradecanoylphorbol 13-acetate (TPA) in mouse skin. The class given is functional, organism-based. The method, boiled down:
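Mouse-skin assay of TPA induction of ornithine decarboxylase, after Verma et al. Retinoid-treated groups are compared with TPA-induced controls. ODC activity is expressed as a percentage of control-group activity and averaged over the stated number of tests.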

Assay [2] concerns the target T1, Ornithine decarboxylase (Mus musculus). In words: Inhibition of TPA-induced ODC activity as percentage of the average no. of papillomas / mouse in groups of control mice was determined using papilloma assay. Format: functional. The arrangement: concentration or dose not given beside the values. A digest of the protocol: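 CD-1 female mice, shaved skin, initiated once with 51.2 μg DMBA in 0.2 mL acetone. From two weeks later, TPA 2 nmol in acetone twice weekly to the same area for 12–15 weeks. Tumors per mouse counted at the end, 10–15 mice per group. Group averages are expressed as a percentage of controls and averaged across experiments.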

Compound `CC1=C(/C=C/C(C)=C/C=C/C(C)=C/C(=O)O)C(C)(C)CC(C/C=C/c2ccccc2)C1=O` (stereo unspecified) came in with an Average in assay [1] of 23%. In addition, in assay [2], the Control was 39%.
The matching figures for `CC1=C(/C=C/C(C)=C/C=C/C(C)=C/C(=O)O)C(C)(C)CC(C)(C)C1=O`: 26% and 25%.
The matching figures for `C#CCC1CC(C)(C)C(/C=C/C(C)=C/C=C/C(C)=C/C(=O)OC)=C(C)C1=O` (stereo unspecified): 34% and 40%.
In the case of `CC1=C(/C=C/C(C)=C/C=C/C(C)=C/C(=O)O)C(C)(C)CCC1=O` (stereo in doubt; 3a), in assay [1], the Average was 17%. The compound also gave a Control in assay [2] of 39%.
`C=CCC1CC(C)(C)C(/C=C/C(C)=C/C=C/C(C)=C/C(=O)OC)=C(C)C1=O` (stereo unspecified): the Average in assay [1] worked out at 56%. For the same compound, the Control in assay [2] amounted to 42%.
The compound `C=CCC1CC(C)(C)C(/C=C/C(C)=C/C=C/C(C)=C/C(=O)O)=C(C)C1=O` (stereo unspecified) had an Average in assay [1] of 68%. Also, the Control in assay [2] is 47%.
The corresponding values for `COC(=O)/C=C(C)/C=C/C=C(C)/C=C/C1=C(C)C(=O)C(Cc2ccccc2)CC1(C)C` (stereo unspecified) are 56% and 78%.
For the compound `COC(=O)/C=C(C)/C=C/C=C(C)/C=C/C1=C(C)C(=O)C(C)(C)CC1(C)C`, in assay [1], the Average stood at 22%. Further, in assay [2], the Control is 22%.
For the compound `CC1=C(/C=C/C(C)=C/C=C/C(C)=C/C(=O)Nc2ccc(O)cc2)C(C)(C)CCC1`, the Average in assay [1] came out at 60%. Besides, in assay [2], the Control was 89%.
The compound `COC(=O)/C=C(C)/C=C/C=C(C)/C=C/C1=C(C)C(=O)CCC1(C)C` gave an Average in assay [1] of 18%. Also, the Control in assay [2] was 25%.
`CCC1CC(C)(C)C(/C=C/C(C)=C/C=C/C(C)=C/C(=O)O)=C(C)C1=O` (stereo unspecified): in assay [1], the Average worked out at 40%. For the same compound, in assay [2], the Control was 57%.
Take `COC(=O)/C=C(C)/C=C/C=C(C)/C=C/C1=C(C)C(=O)C(C/C=C/c2ccccc2)CC1(C)C` (stereo unspecified): in assay [1], the Average amounted to 31%. The compound also showed a Control in assay [2] of 20%.
In assay [1], `CC1=C(/C=C/C(C)=C/C=C/C(C)=C/C(=O)O)C(C)(C)CC(Cc2ccccc2)C1=O` (stereo unspecified) displayed an Average of 34%. Further, in assay [2], the Control was 38%.
Take `CC1=C(/C=C/C(C)=C/C=C/C(C)=C/C(=O)O)C(C)(C)CCC1`: the Average in assay [1] stood at 8%. Further, in assay [2], the Control worked out at 16%.
Regarding `COC(=O)/C=C(C)/C=C/C=C(C)/C=C/C1=C(C)C(=O)C(C)CC1(C)C` (stereo unspecified), in assay [1], the Average came out at 28%. Also, in assay [2], the Control is 27%.
The corresponding values for `C#CCC1CC(C)(C)C(/C=C/C(C)=C/C=C/C(C)=C/C(=O)O)=C(C)C1=O` (stereo unspecified) are 47% and 64%.
Consider `CC1=C(/C=C/C(C)=C/C=C/C(C)=C/C(=O)O)C(C)(C)CC(C)C1=O` (stereo unspecified), for which the Average in assay [1] amounted to 26%. This compound also showed a Control in assay [2] of 29%.
The matching figures for `CCC1CC(C)(C)C(/C=C/C(C)=C/C=C/C(C)=C/C(=O)OC)=C(C)C1=O` (stereo unspecified): 31% and 68%.
